In all, about 360,000 compounds went through this assay and about 950 (0.26%) were called active. The sample as a whole holds a higher share of actives than the screen did. A number with no mark means an inactive call.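 How the source made its calls: active means inhibition above a per-plate limit, mean inhibition of low control wells plus 3 SD (cut at about 25% in these data); inactive means the rest.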
What follows are compounds tested against ADP-ribosylation factor GTPase-activating protein 1 (Rattus norvegicus) (UniProt Q62848) (assay: inhibitors of rat ARFGAP1 GAP activity, primary screen, biochemical, fluorescence polarization, GDP tracer (AID 651572;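 further: 0% = DMSO wells with enzyme and 100% = wells lacking Arfgap1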)). Settings: Arfgap1-stimulated ARF1 GTP hydrolysis, GDP FP detection; at 16.5 µM; stronger effect = higher value.
Sequence of ADP-ribosylation factor GTPase-activating protein 1 (Rattus norvegicus) (Q62848 1-136 limits assumed): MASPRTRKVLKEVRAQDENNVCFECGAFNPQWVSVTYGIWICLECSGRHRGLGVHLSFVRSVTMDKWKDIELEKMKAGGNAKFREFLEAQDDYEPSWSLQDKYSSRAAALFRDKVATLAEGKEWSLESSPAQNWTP
In short: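 material = rat Arfgap1 catalytic domain, aa 1-136 | also added = human ARF1(Δ1-17)-GTP substrate | compound dosing = one concentration, 16.5 µM, DMSO 1.26% | times = GTP hydrolysis reaction 2 h at 25 °C | measured by = FP, GDP Alexa 633 tracer displaced from anti-GDP antibody, 620/688 nm | evaluation = percent inhibition of Arfgap1-stimulated GTP hydrolysis | replication = single well per compound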

Row | Compound | inhibition
1 | COc1ccccc1OCC(=O)OCc1cc(-c2ccco2)on1 | -14.7%
2 | COCc1[nH]nc2c1C(c1ccccc1)N(c1ccccc1)C2=O (configuration not stated) | 8.17%
3 | CCc1c(-c2ccccc2OC)ncn1CCc1ccccc1OC | 2.34%
4 | COC(=O)C1=C(C)N(Cc2ccccc2C(F)(F)F)C(=NCc2ccc(C(F)(F)F)cc2)NC1c1ccc(F)cc1 (configuration not stated) | 16.5%
5 | COc1ccc(C(O)c2nc(-c3ccc(OC)nc3)cs2)cc1 (configuration not stated) | 6.07%
6 | COc1ccc(CNC(=O)C(Cc2ccccc2)n2cccc2)cc1 (configuration not stated) | 33.6% (active)
7 | CC(C)n1c(=O)[nH]c2cc(C(=O)Nc3ccccc3)ccc21 | 9.47%
8 | COc1ccc(NC(=O)c2cn(-c3ccccc3)nc2SC)cc1 | 25.1% (active)
9 | CC(=O)c1ccc(S(=O)(=O)NCC2CCN(C(=O)C(=O)c3cccs3)CC2)cc1 | 0.05%
10 | COc1cccc(CNC(=O)[C@H]2CCCN2C(=O)[C@H]2CCCN2C(=O)c2ccc(F)cc2)c1 | 2.29%
11 | CC(=O)Nc1ccc(S(=O)(=O)Nc2nccc(/C=C/c3ccccc3F)n2)cc1 | -5.08%
12 | COC(=O)[C@]12C[C@H](CC(=O)NCc3ccc(OC)c(OC)c3)C(=O)N(Cc3ccccc3)C1=C[C@H](C(C)C)O[C@@H]2C1CC1 | 1.55%
13 | O=C(C(=O)N1CCC(CNC(=O)c2cccnc2Cl)CC1)c1cccs1 | 12.7%
14 | COc1ccc(C(N)c2csc(NC(=O)Nc3cccc(C(F)(F)F)c3)n2)cc1 (configuration not stated) | 26.1% (active)
15 | COC(=O)CCc1sc(Nc2ccc(Br)cc2)nc1-c1ccc(OC)cc1 | 7.69%
16 | Nc1ccc(S(=O)(=O)Nc2nccc(/C=C/c3ccc(Br)s3)n2)cc1 | 33.6% (active)
17 | CCOC(=O)c1ccc(Nc2cc3ccccc3c(=O)[nH]2)cc1 | 25.9% (active)
18 | CC(C)[C@@H](C)/C=C/[C@@H](C)[C@H]1CC[C@@H]2[C@]1(C)CCC1[C@]23C=C[C@]2(C[C@@H](O)CC[C@]12C)N(c1ccc([N+](=O)[O-])cn1)O3 (some centres not stated) | 2.09%
19 | COCCCNc1ccn2nc(-c3ccc(CC(C)C)cc3)cc2n1 | 12.8%
20 | CC[C@H](C)[C@H]1CNC(=O)C(=O)N1CC1CCN(CCc2ccc(OC)c(OC)c2)CC1 | 4.8%
21 | COc1ccc(CC(N)c2csc(NC(=O)Nc3ccc(C(C)C)cc3)n2)cc1 (configuration not stated) | 16%
22 | COC(=O)C1=C(C)N(Cc2ccccc2C(F)(F)F)C(=NCC2CC2)NC1c1cccc(Cl)c1 (configuration not stated) | -11.5%
23 | O=C(C(=O)N1CCC(CNS(=O)(=O)Cc2ccccc2)CC1)c1cc2ccccc2o1 | 10.3%
24 | COc1ccc(NC(=O)c2ccccc2CC[N+](=O)[O-])cc1 | -2.01%
25 | COC(=O)[C@]12C[C@H](CC(=O)NCCc3ccccc3OC)C(=O)N(Cc3ccccc3)C1=C[C@H](C(C)C)O[C@@H]2C1CC1 | -5.59%
26 | O=C(N[C@H](C(=O)N1CCC[C@H]1C(=O)NCCc1ccccc1Cl)c1ccccc1)c1ccccc1 | 0.74%

Row | Compound | inhibition
27 | Cc1ccc2nc(SCC(=O)N3CC(C)OC(C)C3)nc(=O)n2c1 (configuration not stated) | 83.6% (active)
28 | CC1(C)Cc2nc3sc4c(SCC(=O)NC(c5ccccc5)c5ccccc5)ncnc4c3cc2CO1 | -6.88%
29 | CCO[C@H]1OC(C(=O)N2CCCCCCC2)=C[C@@H](c2ccc(C(F)(F)F)cc2)[C@@H]1CCCO | 5.85%
30 | NC(=O)c1ncn([C@@H]2O[C@H](C(=O)O)[C@@H](O)[C@H]2O)n1 | -10.5%
31 | O=C(NS(=O)(=O)c1cccs1)[C@H]1O[C@@H](n2ccc(=O)[nH]c2=O)[C@H](O)[C@@H]1O | 1.8%
32 | O=S(=O)(c1cccs1)N1CCCc2nc(-c3ccc(Br)cc3)ccc21 | -3.29%
33 | COc1cccc(CC(=O)N2CCN(C(=O)C(=O)c3cccc(C(F)(F)F)c3)CC2)c1 | -7.68%
34 | CCOC(=O)c1ccc(NC(=O)c2c(N)n(C)c(=O)[nH]c2=O)cc1 | 11%
35 | O=C(Nc1c(Cl)c(C2CC2)nn1-c1ccccc1)C(Cl)(Cl)Cl | 1.34%
36 | O=C(O)CCn1c(SCc2cc(=O)n3ccccc3n2)nc2ccsc2c1=O | 9.88%
37 | O=C1Nc2ccccc2C1=NN=Cc1ccco1 | 18.3%
38 | COc1ccc(/C=C/C(=O)OCC(=O)NC2CCCCCC2)cc1OC | -8.52%
39 | CSc1ccc(Oc2cccc3c2S(=O)(=O)N([C@H](C)c2ccccc2)C[C@@H](COCc2ccccc2)O3)cc1C | -6.49%
40 | CCOc1ccc(C(=O)Nc2cccc(SC)c2)cc1 | 2.92%
41 | COCCNc1cc(-c2ccccc2)nc2cc(-c3cccc(F)c3)nn12 | 26.4% (active)
42 | COc1ccc(NC(=O)c2ccc(C#CC(C)(C)O)cc2)cc1 | -7.91%
43 | Cc1cc(N2CCN(C(=O)OC(C)(C)C)C[C@H]2C)ccc1N1CCN(Cc2ccccc2)[C@H](C)C1 | 1.76%
44 | CCO[C@@H]1OC(C(N)=O)=C[C@H](c2ccc(Br)cc2)[C@H]1CCCO | 37% (active)
45 | CCOC(=O)CNC(=O)N(C)[C@H]1C[C@H]2c3[nH]c4c(-c5ccc6c(c5)OCO6)cccc4c3CCN2C(=O)[C@H]1[C@H](C)O | -1.05%
46 | Nc1[nH]c(C(=O)c2ccc(Br)cc2)c(-c2ccc3c(c2)OCO3)c1C(=O)NCCc1c[nH]c2ccccc12 | 15.2%
47 | CN[C@H]1C[C@H]2c3[nH]c4c(-c5ccccc5)cccc4c3CCN2C(=O)[C@H]1[C@H](C)O | 6.11%
48 | COc1cccc(CNc2nc(C(F)(F)F)nc3ccccc23)c1 | 27.8% (active)
49 | OC(COc1ccc(CN2CCSCC2)cc1)CN1CCCCC1 (configuration not stated) | -6.07%
50 | Cc1cc(C)cc(NC(=O)C2CCCN(S(=O)(=O)c3ccc4[nH]c(=O)ccc4c3)C2)c1 (configuration not stated) | 27.2% (active)
51 | CN1C(=O)C(Br)(Br)CC1c1cccnc1 (configuration not stated) | 15.5%
52 | Nc1nc2c(ncn2[C@@H]2O[C@H](C(=O)N[C@@H](Cc3ccccc3)C(=O)NCc3ccccc3)[C@@H](O)[C@H]2O)c(=O)[nH]1 | -1.71%

Row | Compound | inhibition
53 | COC(=O)C1=C(C)N(Cc2cccc(C(F)(F)F)c2)C(=NCc2cccc(C(F)(F)F)c2)NC1c1ccccc1C(F)(F)F (configuration not stated) | 18.5%
54 | O=C(NCc1ccc(F)cc1)C1CCC(CNc2c(N3CCOCC3)c(=O)c2=O)CC1 (configuration not stated) | 2.8%
55 | COc1ccccc1CCn1cnc(-c2ccccc2)c1C(C)C | 2.03%
56 | COC(=O)[C@H](CC(C)C)NS(=O)(=O)c1c(F)cccc1F | 4.12%
57 | COc1ccc(CNC(=O)C(C)NCc2ccccc2Cl)cc1 (configuration not stated) | -1.63%
58 | O=C(/C=C/c1cn(-c2ccccc2)nc1-c1ccc2c(c1)OCCO2)NCCCN1CCOCC1 | 25.8% (active)
59 | O=C(NCc1ccccc1)[C@H]1CCCN1C(=O)[C@H]1CCCN1C(=O)c1cc(F)cc(F)c1 | -2.81%
60 | COc1ccc(NC(=O)N(C)C[C@@H]2OCCCC[C@@H](C)Oc3ccc(NC(=O)NC4CCCCC4)cc3C(=O)N([C@H](C)CO)C[C@@H]2C)cc1 | -0.56%
61 | N#Cc1cccc(C(=O)NCC2CCN(C(=O)C(=O)c3cc4ccccc4o3)CC2)c1 | 8.35%
62 | CC(C)(C)n1nc(C2CC2)c(Br)c1NC(=O)c1ccccc1F | -8.2%
63 | COc1ccc(SSc2ccc(OC)cc2C(=O)O)c(C(=O)O)c1 | -0.05%
64 | COc1ccc(CNC(=O)C2CCN(C(=O)c3ccco3)CC2)cc1 | 9.83%
65 | COC(=O)C1=C(C)N(Cc2ccc(C(F)(F)F)cc2)C(=NCc2ccccc2)NC1c1ccccc1C(F)(F)F (configuration not stated) | 9.08%
66 | COC(=O)C1=C(C)N(Cc2ccc(C(F)(F)F)cc2)C(=NCc2ccc(C(F)(F)F)cc2)NC1c1cccc(Cl)c1 (configuration not stated) | 9.23%
67 | CCc1cccc(NC(=O)C2CCCN(S(=O)(=O)c3ccc4[nH]c(=O)ccc4c3)C2)c1 (configuration not stated) | -1.05%
68 | CCOC(=O)C1=C(C(=O)OCC)C2N(Cc3ccc(C#N)cc3)c3ccccc3[C@@]23C[C@@H](C(=O)OC)N(S(=O)(=O)c2ccc(F)cc2)C3=N1 (some centres not stated) | 6.03%
69 | CCOc1ccccc1C(=O)N1CCC[C@@H]1C(=O)N1CCC[C@H]1C(=O)NCc1ccccc1 | 2.51%
70 | Cc1[nH]c2ccccc2c1CC(=O)Nc1ccc(Nc2cccnc2)c(-c2cccc(Cl)c2)c1 | 16.8%
71 | CCCCOCC1CN(CCCC)S(=O)(=O)c2c(Oc3ccc(F)cc3)cccc2O1 (configuration not stated) | -16.2%
72 | C[C@@H](CN1C2=NC[C@@H](Cc3ccccc3)N2C[C@H]1Cc1ccc(O)cc1)NC(=O)CCC1CCCCC1 | 6.99%
73 | COC(=O)Cc1nnn2c1[C@H](C)[C@H](c1ccccc1[N+](=O)[O-])OCC2 | 4.46%
74 | COc1ccc(-n2nc3c(N4CCC(C(=O)NCc5ccccc5)CC4)nnc(C)c3c2C)cc1 | 26.9% (active)
75 | O=C(O)Cn1cnc2c(NCc3ccccc3)ncnc21 | -10.7%
76 | COc1ccc(CCNC(=O)CCC(=O)NC2CCCCC2)cc1OC | 9.15%
77 | O=C(Nc1ccccc1)c1cc2ccccc2[nH]1 | -4.92%

— PubChem BioAssay AID651572 (The Scripps Research Institute Molecular Screening Center, 2012)
